We go through 19 compounds from ChEMBL document CHEMBL3734693, “Discovery of potent, selective, and orally bioavailable inhibitors of interleukin-1 receptor-associate kinase-4” (Bioorg Med Chem Lett, 2015).

Data set [1] deals with T1, Interleukin-1 receptor-associated kinase 4 (Homo sapiens, UniProt Q9NWZ3).
T1 sequence (Q9NWZ3 whole entry): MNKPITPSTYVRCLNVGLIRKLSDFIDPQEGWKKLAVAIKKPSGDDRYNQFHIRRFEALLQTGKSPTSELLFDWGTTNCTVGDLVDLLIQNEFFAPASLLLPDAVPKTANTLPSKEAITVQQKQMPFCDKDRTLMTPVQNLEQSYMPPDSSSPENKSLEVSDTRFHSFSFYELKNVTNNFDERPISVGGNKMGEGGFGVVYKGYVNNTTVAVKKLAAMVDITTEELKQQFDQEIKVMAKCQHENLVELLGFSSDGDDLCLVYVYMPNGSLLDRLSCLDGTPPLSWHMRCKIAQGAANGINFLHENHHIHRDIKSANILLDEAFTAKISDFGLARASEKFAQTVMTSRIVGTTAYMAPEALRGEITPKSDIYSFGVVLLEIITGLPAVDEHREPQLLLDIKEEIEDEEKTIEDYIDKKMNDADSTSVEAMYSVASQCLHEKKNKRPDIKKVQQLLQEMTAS
Nature of the data set: Inhibition of recombinant full length IRAK-4 (unknown origin) using the biotinylated substrate RRRVTSPARRS by chemiluminescent ELISA.

The target of data set [2] is Interleukin-1 receptor-associated kinase 1 (Homo sapiens, UniProt P51617). Nature of the data set: Inhibition of IRAK-1 (unknown origin).
Sequence of Interleukin-1 receptor-associated kinase 1 (P51617 whole entry): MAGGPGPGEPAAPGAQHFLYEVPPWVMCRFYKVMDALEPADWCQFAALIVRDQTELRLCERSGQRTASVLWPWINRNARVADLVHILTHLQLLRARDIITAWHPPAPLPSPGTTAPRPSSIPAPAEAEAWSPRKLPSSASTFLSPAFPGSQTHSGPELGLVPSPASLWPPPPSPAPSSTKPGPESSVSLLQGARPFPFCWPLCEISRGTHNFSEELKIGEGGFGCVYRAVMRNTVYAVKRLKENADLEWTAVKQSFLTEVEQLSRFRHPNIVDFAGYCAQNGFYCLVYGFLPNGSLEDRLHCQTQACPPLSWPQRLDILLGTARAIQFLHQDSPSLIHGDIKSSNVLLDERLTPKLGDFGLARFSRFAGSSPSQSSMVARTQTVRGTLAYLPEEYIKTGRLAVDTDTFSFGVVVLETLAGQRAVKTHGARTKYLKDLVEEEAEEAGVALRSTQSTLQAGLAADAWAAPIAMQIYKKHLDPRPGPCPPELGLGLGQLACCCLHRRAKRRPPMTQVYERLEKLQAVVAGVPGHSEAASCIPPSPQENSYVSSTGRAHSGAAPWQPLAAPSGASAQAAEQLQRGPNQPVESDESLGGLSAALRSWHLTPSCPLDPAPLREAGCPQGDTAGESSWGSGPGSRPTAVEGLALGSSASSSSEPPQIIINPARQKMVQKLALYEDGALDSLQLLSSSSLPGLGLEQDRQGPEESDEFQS
Data set [3] addresses T2, Mitogen-activated protein kinase kinase kinase 7 (Homo sapiens, UniProt O43318).
T2 sequence (O43318 whole entry): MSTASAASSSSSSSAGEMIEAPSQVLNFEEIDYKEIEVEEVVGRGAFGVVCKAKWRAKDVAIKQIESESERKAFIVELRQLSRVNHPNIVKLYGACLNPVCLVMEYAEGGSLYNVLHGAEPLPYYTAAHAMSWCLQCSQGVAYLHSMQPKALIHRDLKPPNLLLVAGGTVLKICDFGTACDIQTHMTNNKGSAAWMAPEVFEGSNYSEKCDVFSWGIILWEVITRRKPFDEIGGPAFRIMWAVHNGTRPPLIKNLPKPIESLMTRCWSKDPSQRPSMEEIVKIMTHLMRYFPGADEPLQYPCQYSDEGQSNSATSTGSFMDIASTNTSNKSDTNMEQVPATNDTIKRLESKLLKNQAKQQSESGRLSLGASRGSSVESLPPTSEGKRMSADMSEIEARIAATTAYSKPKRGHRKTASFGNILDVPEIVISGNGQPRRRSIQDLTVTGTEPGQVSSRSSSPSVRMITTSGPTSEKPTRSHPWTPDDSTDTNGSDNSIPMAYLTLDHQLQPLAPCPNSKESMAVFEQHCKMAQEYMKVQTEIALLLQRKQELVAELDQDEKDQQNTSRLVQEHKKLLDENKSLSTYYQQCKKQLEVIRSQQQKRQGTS
Nature of the data set: Inhibition of TAK1 (unknown origin).

Data set [4] is described as follows: Inhibition of Interleukin-1 induced Nuclear factor-kappa-B activation in primary human monocyte by electrophoretic mobility shift assay. (In general: A gel shift assay detects complexes by their altered migration in electrophoresis.)
A short description of data set [5]: Solubility of the compound at pH 7.4. The settings on record: buffer. It counts as physicochemical.
Data set [6] is described as follows: Permeability of the compound. The format is ADME. To be noted: not told; read-out: permeability.
Data set [7] can be described thus: Clearance in rat at 0.5 mg/kg, iv and 2 mg/kg, po. The format is ADME, organism-based. The settings on record: in vivo. The method in brief:
(§1)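 Rats were given the compound intravenously at 0.5 mg/kg and orally at 2.0 mg/kg. Clearance, half-life, AUC and oral bioavailability were determined from these two dosings.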

A short description of data set [8]: Half-life in rat at 0.5 mg/kg, iv and 2 mg/kg, po. It counts as ADME, organism-based. The settings on record: in vivo. The method in brief: as §1
The test system of another data set is Rattus norvegicus. Nature of the data set: AUC in rat at 0.5 mg/kg, iv and 2 mg/kg, po. The format is ADME, organism-based. The settings on record: in vivo. The method in brief:
as §1

A short description of data set [9]: Oral bioavailability in rat at 2 mg/kg. The format is ADME, organism-based. To be noted: in vivo. The method in brief:
as §1

For data set [10], the species on record is Homo sapiens. Nature of the data set: Ratio of Ki for IRAK-1 (unknown origin) to Ki for recombinant full length IRAK-4 (unknown origin).
The species entered for data set [11] is Homo sapiens. Nature of the data set: Ratio of Ki for TAK1 (unknown origin) to Ki for recombinant full length IRAK-4 (unknown origin).
Data set [12] is filed under the species Homo sapiens. Nature of the data set: Selectivity for recombinant IRAK-4 (unknown origin) over PKA (unknown origin).
The species entered for data set [13] is Homo sapiens. In words: Selectivity for recombinant IRAK-4 (unknown origin) over PKC (unknown origin).
The species entered for data set [14] is Homo sapiens. Nature of the data set: Selectivity for recombinant IRAK-4 (unknown origin) over CDK2 (unknown origin).
The species entered for data set [15] is Homo sapiens. In words: Selectivity for recombinant IRAK-4 (unknown origin) over CaMK (unknown origin).
Data set [16] is filed under the species Homo sapiens. In words: Selectivity for recombinant IRAK-4 (unknown origin) over Akt1 (unknown origin).
For data set [17], the species on record is Homo sapiens. Nature of the data set: Selectivity for recombinant IRAK-4 (unknown origin) over EGFRK (unknown origin).
For data set [18], the species on record is Homo sapiens. Nature of the data set: Selectivity for recombinant IRAK-4 (unknown origin) over pp60SRC (unknown origin).
The species entered for data set [19] is Homo sapiens. In words: Selectivity for recombinant IRAK-4 (unknown origin) over LCK (unknown origin).

Values after ≈ are worked out from the molar mass of the structure shown.

In the case of `O=C(Nc1nc2cc(F)ccc2n1[C@H]1CC[C@H](O)CC1)c1cccc([N+](=O)[O-])c1`, in data set [1], the Ki (usually the dissociation constant of the complex between target and ligand, obtained from inhibition or displacement) worked out at 6.5 nM.

`O=C(Nc1nc2cc(CN3CCCCC3)ccc2n1[C@H]1CC[C@@H](CO)CC1)c1cccc(C(F)(F)F)c1`: the Ki in data set [1] was 0.42 nM; in [2], 72 nM; in data set [3], 130 nM. For the same compound, in [4], the IC50 (usually the concentration at which inhibition is half-maximal) is less than 100 nM.

As for `CC(C)(C)C(=O)Oc1ccc2c(c1)nc(NC(=O)c1cccc([N+](=O)[O-])c1)n2-c1ccc(CCCO)cc1`, the IC50 came to 150 nM in data set [1] and 900 nM in [2].

In the case of `O=C(Nc1nc2cc(CO)ccc2n1[C@H]1CC[C@H](O)CC1)c1cccc([N+](=O)[O-])c1`, the Ki in data set [1] stood at 11 nM. Besides, the concentration in solution in [5] (solubility) was 4.9 µg/mL (≈ 11.9 µM). Also, in data set [6], the Papp is less than 1 ×10⁻⁶ cm/s.

For `O=C(Nc1nc2cc(CN3CCCCC3)ccc2n1-c1ccc(CCO)cc1)c1cccc(C(F)(F)F)c1`, the Ki in [1] was determined as 1.3 nM; in data set [2], 12 nM; in [3], 700 nM. For the same compound, the IC50 in [4] was less than 100 nM. The compound further gave a clearance in data set [7] of 36.7 mL/min/kg. Further, the half-life (usually how long it takes for the measured level to halve) in data set [8] is 1.3 h. The AUC (usually concentration integrated over time) in the data set with Rattus norvegicus amounted to 175 ng·h/mL. Besides, the bioavailability – broadly, the share of a dose that reaches the circulation, judged against a reference dose that is usually intravenous – in data set [9] was 19%.

Regarding `O=C(Nc1nc2cc(F)ccc2n1[C@H]1CC[C@H](CO)C1)c1cccc([N+](=O)[O-])c1`, in data set [1], the Ki was found to be 11 nM.

As to `O=C(Nc1nc2cc(F)ccc2n1[C@H]1CC[C@@H](CO)CC1)c1cccc([N+](=O)[O-])c1`, the Ki in data set [1] was determined as 1.6 nM.

`O=C(Nc1nc2cc(CN3CCCCC3)ccc2n1[C@H]1CC[C@H](O)CC1)c1cccc([N+](=O)[O-])c1`: the results for the Ki in data set [1], in data set [2] and in [3] were 2.8 nM, 18 nM and 15 nM, respectively. The Ratio Ki in the data set filed under Homo sapiens [10] came out at 6.4; in the data set filed under Homo sapiens [11] it was 5.3. Also, the solubility (usually how much of the substance goes into solution per volume) in data set [5] is more than 50 µg/mL. The Papp in data set [6] turned out to be 6.6 ×10⁻⁶ cm/s. Moreover, the clearance in data set [7] is 41.7 mL/min/kg. This compound also showed a half-life in data set [8] of 2.1 h. This compound also displayed an AUC with Rattus norvegicus of 124 ng·h/mL. This compound displayed a bioavailability in [9] of 16%. For the same compound, the Selectivity ratio in the data set listed under Homo sapiens [12], in the data set listed under Homo sapiens [13], in the data set listed under Homo sapiens [14], in the data set filed under Homo sapiens [15], in the data set listed under Homo sapiens [16] and in the data set listed under Homo sapiens [17] was more than 100 each time. Further, the Selectivity ratio in the data set filed under Homo sapiens [18] and in the data set filed under Homo sapiens [19] was more than 100 throughout.

Regarding `O=C(Nc1nc2cc(F)ccc2n1[C@H]1CC[C@@H](CO)C1)c1cccc([N+](=O)[O-])c1`, the Ki in data set [1] came out at 7.8 nM.

As to `O=C(Nc1nc2cc(F)ccc2n1[C@H]1CC[C@H](CO)CC1)c1cccc([N+](=O)[O-])c1`, in data set [1], the Ki worked out at 6.4 nM.

With `O=C(Nc1nc2cc(F)ccc2n1CCCO)c1cccc([N+](=O)[O-])c1`, the Ki in [1] was determined as 38.5 nM.

Take `O=C(Nc1nc2ccc(CO)cc2n1[C@H]1CC[C@@H](CO)CC1)c1cccc(C(F)(F)F)c1`: the inhibition constant Ki in data set [1] was determined as 0.48 nM; in [3], 1300 nM. In addition, the IC50 in [4] is less than 100 nM.

`O=C(Nc1nc2cc(CN3CCOCC3)ccc2n1[C@H]1CC[C@H](O)CC1)c1cccc([N+](=O)[O-])c1`: the Ki in [1] stood at 3.8 nM. Besides, the solubility in data set [5] is 29 µg/mL (≈ 60.5 µM). Further, the Papp in data set [6] was less than 1 ×10⁻⁶ cm/s.

As to `O=C(Nc1nc2cc(CN3CCCCC3)ccc2n1[C@H]1CC[C@@H](CO)CC1)c1cccc([N+](=O)[O-])c1`, the Ki in data set [1] was determined as 0.7 nM; in [2], 48 nM; in data set [3], 30 nM. Moreover, the Ratio Ki in the data set listed under Homo sapiens [10] was determined as 68; in the data set filed under Homo sapiens [11], 43. Besides, the clearance in [7] was 40 mL/min/kg. Also, the half-life in data set [8] is 4.8 h. For the same compound, in the data set on Rattus norvegicus, the AUC worked out at 84 ng·h/mL. Also, the bioavailability in [9] is 10%.

Take `CC(C)(C)C(=O)Nc1ccc2c(c1)nc(NC(=O)c1cccc(C(F)(F)F)c1)n2[C@H]1CC[C@@H](CO)CC1`: the Ki in data set [1] was found to be 0.34 nM; in data set [3], 2500 nM. Besides, the IC50 in data set [4] is 100 nM.

As for `O=C(Nc1nc2cc(CN3CCCCC3)ccc2n1-c1ccccc1)c1cccc(C(F)(F)F)c1`, the results for the Ki in [1], in [2] and in data set [3] were 2.8 nM, 608 nM and 2500 nM, respectively. Further, the IC50 in data set [4] amounted to 300 nM. The clearance in [7] was 9 mL/min/kg. Besides, the half-life in data set [8] was 23.7 h. The AUC with Rattus norvegicus came to 1020 ng·h/mL. In data set [9], this compound displayed a bioavailability of 46%.

As to `O=C(Nc1nc2cc(CN3CCCC3=O)ccc2n1[C@H]1CC[C@H](O)CC1)c1cccc([N+](=O)[O-])c1`, the inhibition constant Ki in data set [1] stood at 0.5 nM. The same compound showed a solubility in [5] of 0.8 µg/mL (≈ 1.68 µM). Also, the Papp in [6] was less than 1 ×10⁻⁶ cm/s.

As to `O=C(Nc1nc2ccc(F)cc2[nH]1)c1cccc([N+](=O)[O-])c1`, the Ki in data set [1] was 4500 nM.

On to `O=C(Nc1nc2cc(CN3CCCCC3)ccc2n1-c1ccccc1)c1cccc([N+](=O)[O-])c1`, for which the Ki in data set [1] turned out to be 8.2 nM; in data set [2] it was 374 nM; in data set [3], 800 nM. In addition, the IC50 in data set [4] stood at 100 nM.
